For the first data set, the target named is Sphingosine 1-phosphate receptor 3 (Homo sapiens, UniProt Q99500). Description: Agonist activity at human S1P3 expressed in CHO cell membranes assessed as stimulation of [35S]-GTPgamma-S binding measured after 45 mins by liquid scintillation counting method. Details: species or system Cell membrane.
Chain of Sphingosine 1-phosphate receptor 3 (Q99500 whole entry): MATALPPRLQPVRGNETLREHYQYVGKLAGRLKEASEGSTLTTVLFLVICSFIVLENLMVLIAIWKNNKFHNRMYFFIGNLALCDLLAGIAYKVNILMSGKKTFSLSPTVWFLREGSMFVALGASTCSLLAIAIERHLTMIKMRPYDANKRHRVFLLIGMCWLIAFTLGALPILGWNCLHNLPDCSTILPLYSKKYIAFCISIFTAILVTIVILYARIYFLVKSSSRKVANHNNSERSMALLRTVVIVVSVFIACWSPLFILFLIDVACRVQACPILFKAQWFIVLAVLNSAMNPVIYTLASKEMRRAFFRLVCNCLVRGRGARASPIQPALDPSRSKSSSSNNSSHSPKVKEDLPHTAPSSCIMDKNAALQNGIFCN
Details: not given
By EC50 is commonly meant the midpoint of the concentration-response curve. Regarding `Cn1nc2c(c1-c1noc(-c3ccccc3)c1C(F)(F)F)CCc1cc(CN3CC(C(=O)O)C3)ccc1-2`, the EC50 was greater than 63 µM.
Still for that read-out and setting: the value for `O=C(O)C1CN(Cc2ccc3c(c2)CCc2c(-c4onc(-c5ccccc5)c4C(F)(F)F)noc2-3)C1` was 4.4 µM; that for `O=C(O)[C@H]1CCCN(CC(O)c2ccc3c(c2)CCc2c-3noc2-c2noc(-c3ccccc3)c2C(F)(F)F)C1` (stereo in doubt; 76) was 16 µM.
Still for that read-out and setting: the figure for `Cc1cc2c(cc1CN1CC(C(=O)O)C1)CCc1c-2noc1-c1noc(-c2ccccc2)c1C(F)(F)F` is 1.2 µM.
Take `O=C(O)C1CN(Cc2ccc3c(n2)CCc2c(-c4noc(-c5ccccc5)c4C(F)(F)F)noc2-3)C1`: the EC50 was greater than 63 µM.
As to `O=C(O)C1CN(Cc2ccc3c(c2)CCc2c-3noc2-c2onc(-c3ccccn3)c2C(F)(F)F)C1`, the EC50 stood at 1.3 µM.
On the same count and under the same terms, the figure for `O=C(O)C1CN(Cc2ccc3c(c2)Cc2c-3noc2-c2noc(-c3ccccc3)c2C(F)(F)F)C1` is 32 µM.

System in another data set: not listed separately
The data set can be described thus: Plasma concentration in Lewis rat at 1 mg/kg, po measured at 4 hr. The note with it: Lewis, plasma. The format is ADME, organism-based. A digest of the protocol:
(§1)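 Lewis rats received a single oral 1.0 mg/kg dose as solution or suspension in PEG300. Blood was drawn retro-orbitally under isoflurane at 4 h and 24 h, within the blood lymphocyte reduction study. n = 3−4 per group, group mean reported.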
With `O=C(O)C1CN(Cc2ccc3c(c2)CCc2c(-c4onc(-c5ccccc5)c4C(F)(F)F)noc2-3)C1`, the concentration at 4 h came out at 34 nM.
Same read-out and setting: the figure for `Cc1cc2c(cc1CN1CC(C(=O)O)C1)CCc1c-2noc1-c1noc(-c2ccccc2)c1C(F)(F)F` is 190 nM.
Same read-out and setting: the value for `O=C(O)C1CN(Cc2ccc3c(n2)CCc2c(-c4noc(-c5ccccc5)c4C(F)(F)F)noc2-3)C1` was 460 nM; that for `O=C(O)C1CN(Cc2ccc3c(c2)CCc2c-3noc2-c2onc(-c3ccccn3)c2C(F)(F)F)C1` was 120 nM.
Same read-out and setting: the value for `O=C(O)C1CN(Cc2ccc3c(c2)Cc2c-3noc2-c2noc(-c3ccccc3)c2C(F)(F)F)C1` was 21 nM.

A further data set relates to Rattus norvegicus. Description: Reduction in circulating lymphocytes count in Lewis rat blood at 1 mg/kg, po measured at 24 hrs by hematology analyzer based analysis. The format is functional. The arrangement: scale not given: the % may be the effect or the level left.
Details: not given
The method, boiled down: (§2)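 Lewis rats were given an oral dose as a solution or suspension in PEG300, with controls receiving vehicle only. Blood was taken by retro-orbital bleeding under isoflurane at 4 and 24 h. Lymphocytes were counted on a hematology analyzer. Reduction is relative to the vehicle group, averaged over the animals in each group (n = 3−4).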
Regarding `O=C(O)C1CN(Cc2ccc3c(c2)CCc2c(-c4onc(-c5ccccc5)c4C(F)(F)F)noc2-3)C1`, the Activity is 79%.
Same read-out and setting: the value for `Cc1cc2c(cc1CN1CC(C(=O)O)C1)CCc1c-2noc1-c1noc(-c2ccccc2)c1C(F)(F)F` was 34%.
Take `O=C(O)C1CN(Cc2ccc3c(n2)CCc2c(-c4noc(-c5ccccc5)c4C(F)(F)F)noc2-3)C1`: the Activity was found to be 32%.
Still for that read-out and setting: the value for `O=C(O)C1CN(Cc2ccc3c(c2)CCc2c-3noc2-c2onc(-c3ccccn3)c2C(F)(F)F)C1` was 69%.
The same measure, in the same setting: the value for `O=C(O)C1CN(Cc2ccc3c(c2)Cc2c-3noc2-c2noc(-c3ccccc3)c2C(F)(F)F)C1` was 3%.

Still in this data set, the particulars now being: 1 mg/kg, 24 h.
Consider `O=C(O)[C@H]1CCCN(CC(O)c2ccc3c(c2)CCc2c-3noc2-c2noc(-c3ccccc3)c2C(F)(F)F)C1` (stereo in doubt; 76), for which the Activity was determined as 20%.

System in another data set: not listed separately
The data set can be described thus: Selectivity index, ratio of EC50 for agonist activity at human S1P3 expressed in CHO cell membranes to EC50 for agonist activity at human S1P1 expressed in CHO cell membranes. It counts as cell-based.
Details: not given
For the compound `Cn1nc2c(c1-c1noc(-c3ccccc3)c1C(F)(F)F)CCc1cc(CN3CC(C(=O)O)C3)ccc1-2`, the Ratio EC50 is greater than 170.
Still for that read-out and setting: the figure for `O=C(O)C1CN(Cc2ccc3c(c2)CCc2c(-c4onc(-c5ccccc5)c4C(F)(F)F)noc2-3)C1` is 3400; for `Cc1cc2c(cc1CN1CC(C(=O)O)C1)CCc1c-2noc1-c1noc(-c2ccccc2)c1C(F)(F)F` it is 1400; for `O=C(O)C1CN(Cc2ccc3c(n2)CCc2c(-c4noc(-c5ccccc5)c4C(F)(F)F)noc2-3)C1` it is greater than 3700.
Still for that read-out and setting: the value for `O=C(O)C1CN(Cc2ccc3c(c2)CCc2c-3noc2-c2onc(-c3ccccn3)c2C(F)(F)F)C1` was 1300; that for `O=C(O)C1CN(Cc2ccc3c(c2)Cc2c-3noc2-c2noc(-c3ccccc3)c2C(F)(F)F)C1` was 4700.

System in another data set: not listed separately
Description: Plasma concentration in Lewis rat at 1 mg/kg, po measured at 24 hrs. The format is ADME, organism-based. The conditions noted are these: Lewis, plasma. The method, boiled down: as §1
For the compound `O=C(O)C1CN(Cc2ccc3c(c2)CCc2c(-c4onc(-c5ccccc5)c4C(F)(F)F)noc2-3)C1`, the concentration at 24 h came out at 8 nM.
The same measure, in the same setting: the figure for `Cc1cc2c(cc1CN1CC(C(=O)O)C1)CCc1c-2noc1-c1noc(-c2ccccc2)c1C(F)(F)F` is 4 nM.
The same measure, in the same setting: the figure for `O=C(O)C1CN(Cc2ccc3c(n2)CCc2c(-c4noc(-c5ccccc5)c4C(F)(F)F)noc2-3)C1` is 47 nM; for `O=C(O)C1CN(Cc2ccc3c(c2)CCc2c-3noc2-c2onc(-c3ccccn3)c2C(F)(F)F)C1` it is 1 nM.

The same data set, now with this note: in vivo, 1 mg/kg, 24 h.
`O=C(O)[C@H]1CCCN(CC(O)c2ccc3c(c2)CCc2c-3noc2-c2noc(-c3ccccc3)c2C(F)(F)F)C1` (stereo in doubt; 76) yielded a concentration of 21 nM.

Staying with this data set, now noted: in vivo, 1 mg/kg, 24 h, BLD = below limit of detection.
As to `O=C(O)C1CN(Cc2ccc3c(c2)Cc2c-3noc2-c2noc(-c3ccccc3)c2C(F)(F)F)C1`, the Cp result was “Bld”.

System in a further data set: not listed separately
Description: Ratio of plasma concentration in Lewis rat at 1 mg/kg, po measured at 4 hrs to plasma concentration in Lewis rat at 1 mg/kg, po measured at 24 hrs. The note with it: in vivo. The format is ADME, organism-based.
As for `O=C(O)C1CN(Cc2ccc3c(c2)CCc2c(-c4onc(-c5ccccc5)c4C(F)(F)F)noc2-3)C1`, the Ratio was 4.
On the same count and under the same terms, the figure for `O=C(O)[C@H]1CCCN(CC(O)c2ccc3c(c2)CCc2c-3noc2-c2noc(-c3ccccc3)c2C(F)(F)F)C1` (stereo in doubt; 76) is 7; for `Cc1cc2c(cc1CN1CC(C(=O)O)C1)CCc1c-2noc1-c1noc(-c2ccccc2)c1C(F)(F)F` it is 48.
Consider `O=C(O)C1CN(Cc2ccc3c(n2)CCc2c(-c4noc(-c5ccccc5)c4C(F)(F)F)noc2-3)C1`, for which the Ratio worked out at 10.
The same measure, in the same setting: the value for `O=C(O)C1CN(Cc2ccc3c(c2)CCc2c-3noc2-c2onc(-c3ccccn3)c2C(F)(F)F)C1` was 120.

The target of a further data set is Sphingosine 1-phosphate receptor 1 (Homo sapiens, UniProt P21453). Description: Agonist activity at human S1P1 expressed in CHO cell membranes assessed as stimulation of [35S]-GTPgamma-S binding measured after 45 mins by liquid scintillation counting method. The arrangement: species or system Cell membrane.
Chain of Sphingosine 1-phosphate receptor 1 (P21453 whole entry): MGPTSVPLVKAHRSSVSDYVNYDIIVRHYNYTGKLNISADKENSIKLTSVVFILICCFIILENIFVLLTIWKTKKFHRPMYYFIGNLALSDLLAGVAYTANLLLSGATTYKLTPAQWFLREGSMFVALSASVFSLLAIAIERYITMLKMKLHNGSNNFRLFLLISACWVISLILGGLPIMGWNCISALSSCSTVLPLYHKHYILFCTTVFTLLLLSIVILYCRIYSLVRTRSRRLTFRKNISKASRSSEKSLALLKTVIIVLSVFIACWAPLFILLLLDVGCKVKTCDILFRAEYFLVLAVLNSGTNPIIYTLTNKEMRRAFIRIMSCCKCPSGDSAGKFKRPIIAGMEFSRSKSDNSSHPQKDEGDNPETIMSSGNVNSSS
Details: not given
A digest of the protocol: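 S1P1/CHO cell membranes at 3 μg protein/well with 3-fold compound dilutions. [35S]GTPγS 0.2 nM final, 45 min at room temperature. Filter-plate capture, water washes, scintillation counting. EC50 taken at 50% of each compound's own Ymax.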
On the technique in general: Binding of GTPγS marks nucleotide exchange on a G protein.
Take `Cn1nc2c(c1-c1noc(-c3ccccc3)c1C(F)(F)F)CCc1cc(CN3CC(C(=O)O)C3)ccc1-2`: the EC50 is 0.38 µM.
On the same count and under the same terms, the figure for `O=C(O)C1CN(Cc2ccc3c(c2)CCc2c(-c4onc(-c5ccccc5)c4C(F)(F)F)noc2-3)C1` is 0.0013 µM.
With `O=C(O)[C@H]1CCCN(CC(O)c2ccc3c(c2)CCc2c-3noc2-c2noc(-c3ccccc3)c2C(F)(F)F)C1` (stereo in doubt; 76), the EC50 amounted to 0.026 µM.
On the same count and under the same terms, the value for `Cc1cc2c(cc1CN1CC(C(=O)O)C1)CCc1c-2noc1-c1noc(-c2ccccc2)c1C(F)(F)F` was 0.00087 µM; that for `O=C(O)C1CN(Cc2ccc3c(n2)CCc2c(-c4noc(-c5ccccc5)c4C(F)(F)F)noc2-3)C1` was 0.017 µM; that for `O=C(O)C1CN(Cc2ccc3c(c2)CCc2c-3noc2-c2onc(-c3ccccn3)c2C(F)(F)F)C1` was 0.001 µM.
Same read-out and setting: the value for `O=C(O)C1CN(Cc2ccc3c(c2)Cc2c-3noc2-c2noc(-c3ccccc3)c2C(F)(F)F)C1` was 0.0068 µM.

Another data set has as its system Rattus norvegicus. Description: Reduction in circulating lymphocytes count in Lewis rat blood at 1 mg/kg, po measured at 4 hrs by hematology analyzer based analysis. It counts as functional.
Details: not given
The arrangement: scale not given: the % may be the effect or the level left. The method, boiled down:
as §2
As for `O=C(O)C1CN(Cc2ccc3c(c2)CCc2c(-c4onc(-c5ccccc5)c4C(F)(F)F)noc2-3)C1`, the Activity is on record as 66%.
Same read-out and setting: the figure for `Cc1cc2c(cc1CN1CC(C(=O)O)C1)CCc1c-2noc1-c1noc(-c2ccccc2)c1C(F)(F)F` is 85%.
`O=C(O)C1CN(Cc2ccc3c(n2)CCc2c(-c4noc(-c5ccccc5)c4C(F)(F)F)noc2-3)C1` yielded an Activity of 76%.
The same measure, in the same setting: the value for `O=C(O)C1CN(Cc2ccc3c(c2)CCc2c-3noc2-c2onc(-c3ccccn3)c2C(F)(F)F)C1` was 82%; that for `O=C(O)C1CN(Cc2ccc3c(c2)Cc2c-3noc2-c2noc(-c3ccccc3)c2C(F)(F)F)C1` was 14%.

The same data set, now with this note: 1 mg/kg, 4 h.
In turn, `O=C(O)[C@H]1CCCN(CC(O)c2ccc3c(c2)CCc2c-3noc2-c2noc(-c3ccccc3)c2C(F)(F)F)C1` (stereo in doubt; 76) yielded an Activity of 28%.

For the origin of these results see ChEMBL document CHEMBL4680083, “Identification of Tricyclic Agonists of Sphingosine-1-phosphate Receptor 1 (S1P) Employing Ligand-Based Drug Design” (J Med Chem, 2016).
